ChEMBL document CHEMBL1140862, “Berberine analogues as a novel class of the low-density-lipoprotein receptor up-regulators: synthesis, structure-activity relationships, and cholesterol-lowering efficacy” (J Med Chem, 2009)
Calls of active or inactive are those of the source. The rule behind the calls is not given here.

Key:
[1] = tested on: HepG2; test: Induction of LDLR mRNA expression in human HepG2 cells after 12 hrs by RT-PCR assay relative to untreated control; format: functional
Summary of the method: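 HepG2 cells kept in RPMI-1640 with 10% FBS, moved 24 h before dosing to 10% LPDS, then at ~80% confluence to RPMI-1640 with 0.5% LPDS plus compound (5.0 µg/mL in table; concentrations as indicated in figure), 12 h, 37 °C. Total RNA reverse-transcribed, TaqMan real-time PCR, comparative CT method with GAPDH reference; fold of untreated cells (=1); mean of three experiments.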

[2] = tested on: HepG2; test: Induction of LDLR protein expression in human HepG2 cells at 10 ug/mL after 12 hrs by flow cytometry; format: functional, cell-based
Summary of the method: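 HepG2 cells in LPDS medium treated 12 h with 10 µg/mL compound, detached, fixed in 2% paraformaldehyde at 4 °C overnight, blocked, stained on ice 1 h with rabbit polyclonal anti-LDLR (1:25), then FITC goat anti-rabbit IgG (1:50) 30 min; normal rabbit IgG background control; cell-surface fluorescence by flow cytometry.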

[3] = tested on: Rattus norvegicus; test: Reduction of blood cholesterol level in hyperlipidemic Sprague-Dawley rat at 100 mg/kg, po daily twice for 30 days relative to control; format: functional; parameters: scale not given: the % may be the effect or the level left
Summary of the method: (§1)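 Male Sprague-Dawley rats on HFHC diet 8 weeks, then saline suspension by gavage at 100 (mg/kg)/day, twice daily, 30 days (n = 8; untreated HFHC n = 6; normal-diet controls). Fasted tail-snip blood at end point; total cholesterol and LDL-c by commercial kits; percent reduction versus untreated HFHC control; mean ± SEM.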

[4] = tested on: Rattus norvegicus; test: Reduction of blood low density lipoprotein cholesterol level in hyperlipidemic Sprague-Dawley rat at 100 mg/kg, po daily twice for 30 days relative to control; format: functional; parameters: scale not given: the % may be the effect or the level left; summary of the method: as §1
[5] = tested on: Rattus norvegicus; test: Reduction of blood cholesterol level in hyperlipidemic Sprague-Dawley rat at 100 mg/kg, po daily twice; format: functional, organism-based; parameters: dose 100 mg/kg; conditions: TDE = time-dependent effect
[6] = tested on: Rattus norvegicus; test: Reduction of blood low density lipoprotein cholesterol level in hyperlipidemic Sprague-Dawley rat at 100 mg/kg, po daily twice; format: functional, organism-based; parameters: dose 100 mg/kg; conditions: TDE = time-dependent effect
[7] = tested on: Rattus norvegicus; test: Induction of LDLR mRNA expression in hyperlipidemic Sprague-Dawley rat liver at 100 mg/kg, po daily twice for 30 days by RT-PCR relative to control; format: functional
Summary of the method: (§2)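 Male Sprague-Dawley rats (180 ± 10 g) fed HFHC diet (2% cholesterol, 10% yolk powder, 15% lard, 0.2% sodium cholate) 8 weeks, then gavaged with compound suspended in saline, 100 (mg/kg)/day, twice daily, 30 days (n = 8; untreated n = 6). Liver RNA, TaqMan real-time RT-PCR, comparative CT with GAPDH; fold of untreated HFHC control.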

[8] = tested on: Rattus norvegicus; test: Induction of HMG-CoA reductase mRNA expression in hyperlipidemic Sprague-Dawley rat liver at 100 mg/kg, po daily twice for 30 days by RT-PCR; format: functional, organism-based; parameters: dose 100 mg/kg; summary of the method: as §2
[9] = tested on: Rattus norvegicus; test: Toxicity in hyperlipidemic Sprague-Dawley rat assessed as weight loss at 100 mg/kg, po daily twice for 30 days; format: organism-based; parameters: dose 100 mg/kg, route oral; conditions: in vivo, 720 h
Summary of the method: (§3)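 Hyperlipidemic Sprague-Dawley rats (HFHC diet 8 weeks) gavaged with saline suspension, 100 (mg/kg)/day twice daily, 30 days. Body weight and food intake monitored; fasted blood before and after treatment assayed with commercial kits for AST, ALT, BUN and creatinine; mean and sd.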

[10] = tested on: Rattus norvegicus; test: Toxicity in hyperlipidemic Sprague-Dawley rat assessed as food intake reduction at 100 mg/kg, po daily twice for 30 days; format: organism-based; parameters: dose 100 mg/kg, route oral; conditions: in vivo, 720 h; summary of the method: as §3
[11] = tested on: Rattus norvegicus; test: Toxicity in hyperlipidemic Sprague-Dawley rat assessed as liver and kidney function abnormalities at 100 mg/kg, po daily twice for 30 days; format: organism-based; parameters: dose 100 mg/kg, route oral; conditions: in vivo, 720 h; summary of the method: as §3
[12] = tested on: Rattus norvegicus; test: Reduction of blood cholesterol level in hyperlipidemic Sprague-Dawley rat at 100 mg/kg, po daily twice for 17 days relative to control; format: functional; parameters: scale not given: the % may be the effect or the level left
Summary of the method: (§4)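 Hyperlipidemic Sprague-Dawley rats (HFHC diet 8 weeks) untreated (n = 6) or gavaged twice daily with saline suspension at 100 or 300 (mg/kg)/day (n = 8 each) for 17 days; fasted tail-snip blood at end point; total cholesterol and LDL-c by commercial kits, relative to untreated control.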

[13] = tested on: Rattus norvegicus; test: Reduction of blood low density lipoprotein cholesterol level in hyperlipidemic Sprague-Dawley rat at 100 mg/kg, po daily twice for 17 days relative to control; format: functional; parameters: scale not given: the % may be the effect or the level left; summary of the method: as §4
[14] = tested on: Rattus norvegicus; test: Reduction of blood cholesterol level in hyperlipidemic Sprague-Dawley rat at 300 mg/kg, po daily twice for 17 days relative to control; format: functional; parameters: scale not given: the % may be the effect or the level left; summary of the method: as §4
[15] = tested on: Rattus norvegicus; test: Reduction of blood low density lipoprotein cholesterol level in hyperlipidemic Sprague-Dawley rat at 300 mg/kg, po daily twice for 17 days relative to control; format: functional; parameters: scale not given: the % may be the effect or the level left; summary of the method: as §4
[16] = tested on: Rattus norvegicus; test: Induction of LDLR mRNA expression in hyperlipidemic Sprague-Dawley rat liver at 100 mg/kg, po daily twice for 17 days by RT-PCR relative to control; format: functional, organism-based; parameters: dose 100 mg/kg
Summary of the method: (§5)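 Hyperlipidemic male Sprague-Dawley rats (HFHC diet 8 weeks) untreated (n = 6) or gavaged twice daily with saline suspension at 100 or 300 (mg/kg)/day (n = 8 each) for 17 days. Liver total RNA, real-time RT-PCR for LDLR, GAPDH-normalized, fold of HFHC group (=1); mean ± SE, one-way ANOVA.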

[17] = tested on: Rattus norvegicus; test: Induction of LDLR mRNA expression in hyperlipidemic Sprague-Dawley rat liver at 300 mg/kg, po daily twice for 17 days by RT-PCR relative to control; format: functional; summary of the method: as §5
[18] = tested on: Mus musculus; test: Reduction of blood cholesterol level in hyperlipidemic C57BL/6J mouse at 100 mg/kg, po daily twice for 21 days relative to control; format: functional; parameters: scale not given: the % may be the effect or the level left
Summary of the method: (§6)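 Male C57BL/6J mice fed HFHC diet 8 weeks, then gavaged twice daily (0.2 mL saline suspension) at 100 (mg/kg)/day for 21 days (n = 8; untreated n = 6). Fasted tail-snip blood; total cholesterol and LDL-c by commercial kits relative to untreated control.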

[19] = tested on: Mus musculus; test: Reduction of blood low density lipoprotein cholesterol level in hyperlipidemic C57BL/6J mouse at 100 mg/kg, po daily twice for 21 days relative to control; format: functional; parameters: scale not given: the % may be the effect or the level left; summary of the method: as §6
[20] = tested on: Mus musculus; test: Induction of LDLR mRNA expression in hyperlipidemic C57BL/6J mouse liver at 100 mg/kg, po daily twice for 21 days by RT-PCR relative to control; format: functional
Summary of the method: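 Male C57BL/6J mice (21 ± 2 g) fed HFHC diet 8 weeks, then gavaged twice daily with saline suspension at 100 (mg/kg)/day for 21 days (n = 8; untreated n = 6). Liver LDLR mRNA by TaqMan real-time RT-PCR, comparative CT with GAPDH, relative to untreated control.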

[21] = tested on: Mus musculus; test: Acute toxicity in po dosed Kunming mouse after 14 days; format: organism-based; conditions: in vivo, 336 h
Summary of the method: (§7)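 Male Kunming mice (19 ± 1 g), six per group, given a single oral dose of saline (control) or compound at 250, 1000 or 5000 mg/kg. Animals weighed daily and monitored 14 days. Then sacrificed; liver, kidney, heart, lung, brain and colon fixed in 10% formaldehyde at room temperature and examined by H&E histology.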

[22] = tested on: Mus musculus; test: Acute toxicity in Kunming mouse assessed as change in body weight at 250 mg/kg, po; format: organism-based; parameters: dose 250 mg/kg, route oral; conditions: in vivo; summary of the method: as §7
[23] = tested on: Mus musculus; test: Acute toxicity in Kunming mouse assessed as change in body weight at 1000 mg/kg, po; format: organism-based; parameters: dose 1000 mg/kg, route oral; conditions: in vivo; summary of the method: as §7
[24] = tested on: Mus musculus; test: Acute toxicity in Kunming mouse assessed as liver damage upto 5000 mg/kg, po after 14 days by hematoxylin and eosin staining; format: organism-based; parameters: dose 5000 mg/kg, route oral; conditions: in vivo, 336 h; summary of the method: as §7
[25] = tested on: Mus musculus; test: Acute toxicity in Kunming mouse assessed as kidney damage upto 5000 mg/kg, po after 14 days by hematoxylin and eosin staining; format: organism-based; parameters: dose 5000 mg/kg, route oral; conditions: in vivo, 336 h; summary of the method: as §7
[26] = tested on: Mus musculus; test: Acute toxicity in Kunming mouse assessed as heart damage upto 5000 mg/kg, po after 14 days by hematoxylin and eosin staining; format: organism-based; parameters: dose 5000 mg/kg, route oral; conditions: in vivo, 336 h; summary of the method: as §7
[27] = tested on: Mus musculus; test: Acute toxicity in po dosed Kunming mouse assessed as lung damage upto 5000 mg/kg, po after 14 days by hematoxylin and eosin staining; format: organism-based; parameters: dose 5000 mg/kg, route oral; conditions: in vivo, 336 h; summary of the method: as §7
[28] = tested on: Mus musculus; test: Acute toxicity in Kunming mouse assessed as brain damage upto 5000 mg/kg, po after 14 days by hematoxylin and eosin staining; format: organism-based; parameters: dose 5000 mg/kg, route oral; conditions: in vivo, 336 h; summary of the method: as §7
[29] = tested on: Mus musculus; test: Acute toxicity in Kunming mouse assessed as colon damage upto 5000 mg/kg, po after 14 days by hematoxylin and eosin staining; format: organism-based; parameters: dose 5000 mg/kg, route oral; conditions: in vivo, 336 h; summary of the method: as §7

Question: For `CCCCc1c2[n+](cc3c(OC)c(OC)ccc13)CCc1cc3c(cc1-2)OCO3.[Cl-]`, which “fold change (FC)” value [1] is on record?
Answer: 0.9

Question: Which “fold change (FC)” value [1] does the source give for `COc1ccc2c(c1OC)C[N+]1(CCO)CCc3cc4c(cc3C1C2)OCO4.[Br-]` (stereo not drawn) here?
Answer: 1.2

Question: `COc1ccc2c(c1OC)CN1CCc3cc4c(cc3[C@@H]1C2)OCO4` [CANADINE] was tested. Which “fold change (FC)” value [1] did it give?
Answer: 1

Question: Which results are given for `COc1cc2cc3[n+](cc2cc1OC)CCc1cc2c(cc1-3)OCO2.[Cl-]` [PSEUDOBERBERINE]?
Answer: fold change (FC) [1]: 3.5; Activity [2]: Active; Activity [3]: 42.6%; Activity [4]: 49.4%; Activity [5]: tde; Activity [6]: tde; fold change (FC) [7]: 2.9; Activity [8]: inactive; Activity [9]: Non-toxic; Activity [10]: Non-toxic; Activity [11]: Non-toxic; Activity [12]: 28.5%; Activity [13]: 31%; Activity [14]: 46.3%; Activity [15]: 53.6%; Activity [16]: Active; fold change (FC) [17]: 4.8; Activity [18]: 29.7%; Activity [19]: 39%; fold change (FC) [20]: 3.2; Activity [21]: Non-toxic; Activity [22]: Non-toxic; Activity [23]: Non-toxic; Activity [24]: Non-toxic; Activity [25]: Non-toxic; Activity [26]: Non-toxic; Activity [27]: Non-toxic; Activity [28]: Non-toxic; Activity [29]: Non-toxic

Question: For `CCCC[N+]12CCc3cc4c(cc3C1Cc1ccc(OC)c(OC)c1C2)OCO4.[Br-]` (stereo not drawn), which “fold change (FC)” value [1] is on record?
Answer: 1.1

Question: With `CCCCCCc1c2[n+](cc3c(OC)c(OC)ccc13)CCc1cc3c(cc1-2)OCO3.[Cl-]` as the compound, how does the “fold change (FC)” value [1] read?
Answer: 1

Question: For `CC[N+]12CCc3cc4c(cc3C1Cc1ccc(OC)c(OC)c1C2)OCO4.[Br-]` (stereo not drawn), which “fold change (FC)” value [1] is on record?
Answer: 1

Question: With `COc1cc2c[n+]3c(c(Cc4ccccc4)c2cc1OC)-c1cc2c(cc1CC3)OCO2.[Br-]` as the compound, how does the “fold change (FC)” value [1] read?
Answer: 1

Question: Which “fold change (FC)” value [1] does the source give for `COc1cc2c(cc1OC)CN1CCc3cc4c(cc3C1C2)OCO4` (stereo not drawn) here?
Answer: 1.3

Question: With `CCOC(=O)C[N+]12CCc3cc4c(cc3C1Cc1ccc(OC)c(OC)c1C2)OCO4.[Br-]` (stereo not drawn) as the compound, how does the “fold change (FC)” value [1] read?
Answer: 0.8

Question: How did the “fold change (FC)” value [1] turn out when `CCC[N+]12CCc3cc4c(cc3C1Cc1cc(OC)c(OC)cc1C2)OCO4.[I-]` (stereo not drawn) was run?
Answer: 0.9

Question: For `COc1ccc2c(c1OC)C[N+]1(Cc3ccccc3)CCc3cc4c(cc3C1C2)OCO4.[Br-]` (stereo not drawn), which “fold change (FC)” value [1] is on record?
Answer: 1.1

Question: `CCc1c2[n+](cc3c(OC)c(OC)ccc13)CCc1cc3c(cc1-2)OCO3.[Cl-]` was tested. Which “fold change (FC)” value [1] did it give?
Answer: 1.04

Question: `CCCCc1c2[n+](cc3cc(OC)c(OC)cc13)CCc1cc3c(cc1-2)OCO3.[Cl-]` was tested. Which “fold change (FC)” value [1] did it give?
Answer: 0.9

Question: `COc1cc2c[n+]3c(c(C)c2cc1OC)-c1cc2c(cc1CC3)OCO2.[Cl-]` was tested. Which “fold change (FC)” value [1] did it give?
Answer: 0.9
